Only some compounds are listed: those with a hit (about 2.9% of all), similar ones and a draw of the others.
SKBR3 24h inh = SK-BR-3 proliferation inhibitors | SK-BR-3 viability, CellTiter-Glo ATP luminescence, 24 h; hits give low values | viability, % at 10 µM | 41,000 compounds, 0.47% hits | AID 847;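 active = viability at or below the median of all test compounds minus 3 SD, in both replicates if run twice, cut at about 45% in these data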;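 also: 100% = median untreated cell wells and 0% = median positive control drug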
5-HT1A blocker = antagonists of human 5-HT1a serotonin receptor; P08908; CHO 5-HT1a Ga15 NFAT-bla reporter, antagonist mode; inhibition, % at 10 µM; 62,000 compounds, 0.68% hits;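 active = inhibition above the mean of all tested compounds plus 3 SD, cut at about 43% in these data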;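 also: receptor stimulated by 5-CT agonist at 100 nM near EC80; beta-lactamase reporter measured by ratiometric fluorescence of a cleavable substrate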
Target sequence (P08908 whole entry, looked up): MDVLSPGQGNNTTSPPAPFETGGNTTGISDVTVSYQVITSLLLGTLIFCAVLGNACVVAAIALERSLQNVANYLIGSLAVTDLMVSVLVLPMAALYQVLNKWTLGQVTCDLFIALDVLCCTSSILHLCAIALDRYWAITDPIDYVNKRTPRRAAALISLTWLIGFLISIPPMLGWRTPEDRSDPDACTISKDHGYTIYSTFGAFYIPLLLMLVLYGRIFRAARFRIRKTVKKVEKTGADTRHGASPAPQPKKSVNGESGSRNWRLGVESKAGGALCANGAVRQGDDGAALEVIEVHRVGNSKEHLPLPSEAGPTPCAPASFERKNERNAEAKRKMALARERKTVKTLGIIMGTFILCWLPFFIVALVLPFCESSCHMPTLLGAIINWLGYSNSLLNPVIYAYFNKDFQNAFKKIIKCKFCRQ
HTR1E antagonist = antagonists of human 5-HT1E serotonin receptor. P28566. 65,000 compounds, 0.99% hits. inhibition, % at 6 µM. AID 571. CHO 5-HT1E Ga15 NFAT-bla reporter, FRET, antagonist;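 active = inhibition above a set limit, the mean inhibition across every tested compound plus 3 SD, cut at about 29% in these data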;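 also: signal is the 460 over 535 nm emission ratio of beta-lactamase substrate; 0% = agonist plus DMSO wells and 100% = wells without agonist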
HTR1A agonist = activates the human 5-HT1a serotonin receptor | P08908 | CHO 5-HT1a Ga15 NFAT-bla reporter, FRET ratio; 0% basal, 100% maximal reference agonist | activation, % at 10 µM | 65,000 compounds, 0.56% hits;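 active = activation above the screen-wide mean activation plus 3 SD, cut at about 19% in these data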;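 also: 0% = DMSO wells and 100% = 5-CT at EC100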
5HT1E ag = activates the human 5-HT1E serotonin receptor; CHO 5-HT1E Ga15 NFAT-bla reporter, FRET; 0% DMSO wells, 100% control agonist wells; activation, % at 6 µM; 65,000 compounds, 0.69% hits;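 active = activation above a set limit, the screen-wide mean activation plus 3 SD, cut at about 8.5% in these data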;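 also: 100% = positive control agonist at 1 µM giving full maximal response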
HEK293 NFkB inh = inhibitors of the PMA/ionomycin-induced NF-kB reporter in HEK293 cells; inhibition, % at 3 µM; 62,000 compounds, 0.21% hits; HEK-293 NF-kB luciferase reporter, luminescence;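 active = inhibition above the mean of all tested compounds plus 3 SD, cut at about 40% in these data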;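 also: 0% = stimulated DMSO wells and 100% = 10 µM reference inhibitor 5653914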
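Timing: 1 h pretreatment, 16 h stimulation, 37 °C; system: HEK-293 cells with stable firefly luciferase reporter driven by four HIV NF-kB elements; doses: 3 µM once, 0.30% DMSO; measured by: luciferase luminescence; control set: DMSO and 10 µM reference inhibitor; repeats: single test; reagent: PMA plus ionomycin mix as NF-kB-activating stimulus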
Starred values were filed as active, the others as inactive; nt = no result shown.

SMILES | SKBR3 24h inh | 5-HT1A blocker | HTR1E antagonist | HTR1A agonist | 5HT1E ag | HEK293 NFkB inh
CC1CCN(CCCNC(=O)c2coc3nc4ccccc4nc23)CC1 | nt | -5 | -4 | -3 | 1 | -1
CCOC(=O)c1[nH]c2ccc(OC)cc2c1NC(=O)OC | 104 | 5 | -9 | -3 | 0 | -2
O=C(COC(=O)c1ccc(S(=O)(=O)N2CCCC2)cc1)NCc1ccccc1 | nt | -4 | -11 | -6 | -1 | 10
CCOc1cc(C2c3c(n[nH]c3C)C(=O)N2c2ccc(Br)cc2)ccc1O (stereo not drawn) | 37* | 14 | -12 | 0 | 0 | 18
CCc1nc(C)c(C#N)c2cc(OC)c(OC)cc12 | nt | 12 | 44* | 3 | 0 | 6
COc1ccc(N(CC(=O)N2CCCC(C)C2)S(=O)(=O)c2c(C)nn(C)c2C)cc1 (stereo not drawn) | nt | 0 | -4 | -3 | 1 | -16
COC(=O)c1cc2sc(Cl)cc2n1CC(=O)Nc1cccc(SC)c1 | nt | 48* | -1 | -5 | -1 | 14
CCN(CC)c1ccc(C2Nc3cccc4cccc(c34)N2)c(O)c1 | 100 | nt | 32* | -7 | -2 | nt
CCOc1cc(C2c3c(oc4cc(C)c(Cl)cc4c3=O)C(=O)N2Cc2ccco2)ccc1O (stereo not drawn) | 83 | -3 | -8 | 1 | 9.8* | 11
CCN1CCN(c2ncc(C(=O)Nc3cc(Cl)ccc3OC)c3ccccc23)CC1 | 33* | -10 | 20 | 0 | 40* | 23
COc1ccc(OC)c(Nc2cc(-c3ccccc3)nc(N)n2)c1 | nt | 63* | 70* | -4 | -1 | 38
Cc1cc(NC(=O)CSc2cn(CCNC(=O)c3ccccc3)c3ccccc23)no1 | nt | 1 | -4 | -1 | 0 | 8
COc1ccc(CN2CCN(c3cccc(C)c3C)CC2)cc1OC | 100 | 6 | 11 | 29* | 24* | 13
CCc1ccc(CCC(=O)Nc2sc3c(c2C#N)CCCC3)o1 | 100 | 61* | 53* | -3 | 0 | 26
Cc1ccc(C)c(NC(=O)CSc2nc3c(c(=O)n2C)SC(C)C3)c1 (stereo not drawn) | nt | -4 | 4 | 2 | 1 | -2
CCOC(=O)c1[nH]c(C)c(C(=O)Nc2cc(Cl)ccc2C)c1C | nt | 32 | 44* | -3 | 0 | 28
COc1cc(C2Nc3ccc4ncccc4c3C3=C2C(=O)CCC3)ccc1O (stereo not drawn) | 89 | 6 | 0 | -2 | 0 | 4
CCOC(=O)c1c(NC(=O)CSc2nnnn2CC)sc(C)c1C | 94 | 0 | 15 | 2 | 0 | 22
Cc1ccc(C(=O)NCCn2cc(SCC(=O)Nc3cc(C)on3)c3ccccc32)cc1 | nt | 10 | -3 | -2 | 0 | 47*
COc1ccc(N2CCN(c3nc4c(c(=O)[nH]c(=O)n4C)n3Cc3ccccc3Cl)CC2)cc1 | nt | -3 | -8 | -3 | 0 | 12
CCCCC(=O)Nc1ccc(NC(=O)C2CC2)nc1 | 89 | 7 | 6 | -2 | 6 | 4
COc1ccccc1C(c1nnnn1Cc1ccccc1)N1CCN(c2nc3ccccc3s2)CC1 (stereo not drawn) | 48 | 44* | -9 | 3 | 1 | 8
O=S(=O)(c1ccc(Cl)cc1)N1CCC(N2CCCCCC2)CC1 | 77 | nt | 0 | -2 | 0 | nt
COc1cccc(N2CCN(c3ncnc4c3[nH]c3ccccc34)CC2C)c1 (stereo not drawn) | 60 | nt | 91* | 4 | 0 | nt
COc1cccc(Cn2nnc(C(=O)NCc3ccc(F)cc3)c2N)c1 | nt | 15 | 32* | 2 | -2 | 13
SMILES | SKBR3 24h inh | 5-HT1A blocker | HTR1E antagonist | HTR1A agonist | 5HT1E ag | HEK293 NFkB inh
CCOC(=O)C(O)(NC(=O)c1cccnc1)C(F)(F)F (stereo not drawn) | 91 | -2 | 0 | -2 | 10* | 1
CCCS(=O)(=O)N1CCCC(C(=O)NCCN(C)Cc2ccccc2)C1 (stereo not drawn) | nt | -4 | -10 | -2 | 1 | 11
COc1ccc(C(=O)COC(=O)CCN=C2NS(=O)(=O)c3ccccc32)cc1OC | nt | 3 | 14 | 0 | 20* | 8
CCCN1CCN(CCCNC(=O)Cn2cc3c(n2)CCCC3)CC1 | nt | 10 | -4 | -2 | -1 | 4
C=CCNC(=O)c1ccc2c(c1)nnn2C | 90 | 3 | -5 | 0 | 0 | 10
Clc1ccc(C(c2nnnn2C2CCCC2)N2CCSCC2)cc1 (stereo not drawn) | 74 | 50* | 20 | -1 | 0 | 9
C=C(C)COc1ccc(-c2[nH]ncc2Oc2cccc(OC)c2)c(O)c1 | 87 | 18 | 11 | -1 | 2 | 4
COC(=O)C1=C(N)Oc2cc(C)n(CC3CCCO3)c(=O)c2C1c1ccc(Cl)cc1 (stereo not drawn) | 85 | 15 | -12 | 0 | 1 | 23
COc1ccc(-c2nnc3sc(-c4cccs4)nn23)cc1OC | 87 | -16 | 36* | 1 | 1 | 2
COC(=O)c1cc2sc(Cl)cc2n1CC(=O)Nc1ccc(OC)c(OC)c1OC | nt | 39 | -10 | -2 | -1 | 12
O=C(O)C1CCCCC1C(=O)NCCc1ccc(Cl)cc1 (stereo not drawn) | 93 | -1 | -13 | -4 | 21* | 2
O=C(NCCc1ccc(Cl)cc1)c1ncn[nH]1 | 108 | -4 | 6 | -1 | 10* | 7
CC(C)Oc1ccc(C(=O)N(Cc2ccco2)C2CCS(=O)(=O)C2)cc1 (stereo not drawn) | 79 | -9 | 3 | 1 | -2 | -3
CCc1ccc(-c2nc(CN3CCCC(C(=O)NCCc4ccc(OC)c(OC)c4)C3)c(C)o2)cc1 (stereo not drawn) | nt | -1 | -17 | 37* | 2 | -1
CC(=O)Nc1nonc1NC(C)=O | 81 | 2 | -1 | -3 | 0 | -2
CC(=O)N1CCN(C2=Nc3cccc4cccc2c34)CC1 | nt | 5 | 10 | -1 | -1 | 18
CCCc1nc2oc3c(NCCOCCO)ncnc3c2c2c1COC(C)(C)C2 | 88 | 7 | 30* | 1 | -1 | 27
COC(=O)c1nnn(CC(=O)Nc2cccc(OC)c2)c1C(=O)OC | nt | -4 | -5 | -1 | 0 | 5
COc1ccc(C(c2nnnn2C(C)(C)C)N2CCN(c3nc4ccccc4s3)CC2)cc1 (stereo not drawn) | 80 | 31 | -3 | -1 | 0 | 18
COc1cc2c(cc1OC)-c1cc(NC3CCCCC3)nc(=O)n1CC2 | 97 | 9 | 36* | 2 | 2 | 16
Cc1c(CN2CCN(c3cccc(C(F)(F)F)c3)CC2)c(=O)n(-c2ccccc2)n1C | nt | 1 | 2 | 1 | 60* | 17
COc1cc(C2Nc3cccc4cccc(c34)N2)cc(OC)c1OC(C)=O | 83 | nt | -1 | -3 | -1 | nt
O=S(=O)(C/C(=C/CO)S(=O)(=O)c1ccccc1)c1ccccc1 | 154 | 92* | 106* | -1 | 0 | 18
